Reference: ChEMBL document CHEMBL4038304, “Chiral Indolylarylsulfone Non-Nucleoside Reverse Transcriptase Inhibitors as New Potent and Broad Spectrum Anti-HIV-1 Agents” (J Med Chem, 2017)

tested on: not listed separately; experiment: Cytotoxicity against human MT4 cells assessed as cell viability by MTT assay; assay type: cell-based; details: not given
How it was run: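 Uninfected MT-4 cells scored for viability by MTT. […] Values are means of two to three independent experiments, each run in triplicate.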

Row | Compound | CC50 [nM]
1 | Cc1cc(C)cc(S(=O)(=O)c2c(C(=O)NC(CF)c3ccccc3)[nH]c3ccc(Cl)cc23)c1 (racemic) | 49200
2 | Cc1cc(C)cc(S(=O)(=O)c2c(C(=O)NC(C)c3cc(F)cc(F)c3)[nH]c3ccc(Cl)cc23)c1 (racemic) | > 49700
3 | Cc1ccnc2c1NC(=O)c1cccnc1N2C1CC1 [NEVIRAPINE] | > 18800
4 | Cc1cc(C)cc(S(=O)(=O)c2c(C(=O)NCC(=O)NCc3ccncc3)[nH]c3ccc(Cl)cc23)c1 | > 48900
5 | Cc1cc(C)cc(S(=O)(=O)c2c(C(=O)Nc3cc(C#N)ccn3)[nH]c3ccc(Cl)cc23)c1 | > 53800
6 | COc1cccc(F)c1CNC(=O)c1[nH]c2ccc(Cl)cc2c1S(=O)(=O)c1cc(C)cc(C)c1 | > 49900
7 | Cc1cc(C)cc(S(=O)(=O)c2c(C(=O)NCc3cccc(F)c3F)[nH]c3ccc(Cl)cc23)c1 | > 51100

tested on: Human immunodeficiency virus 1; experiment: Antiviral activity against HIV1 harboring reverse transcriptase Y181C mutant infected in human […] cells assessed as protection against virus-induced cytopathic effect measured on day 5 post infection by MTT assay; assay type: functional, cell-based; details: Human immunodeficiency virus 1, 120 h

Row | Compound | EC50 [nM]
8 | Cc1cc(C)cc(S(=O)(=O)c2c(C(=O)NC(CF)c3ccccc3)[nH]c3ccc(Cl)cc23)c1 (racemic) | 82
9 | Cc1cc(C)cc(S(=O)(=O)c2c(C(=O)NC(C)c3cc(F)cc(F)c3)[nH]c3ccc(Cl)cc23)c1 (racemic) | 716
10 | Cc1cc(C)cc(S(=O)(=O)c2c(C(=O)NCC(=O)N[C@H](C)c3ccncc3)[nH]c3ccc(Cl)cc23)c1 | 5.71
11 | Cc1cc(C)cc(S(=O)(=O)c2c(C(=O)NCC(=O)N[C@@H](C)c3ccncc3)[nH]c3ccc(Cl)cc23)c1 | 2.5
12 | Cc1ccnc2c1NC(=O)c1cccnc1N2C1CC1 [NEVIRAPINE] | > 3760
13 | Cc1cc(C)cc(S(=O)(=O)c2c(C(=O)NCC(=O)NCc3ccncc3)[nH]c3ccc(Cl)cc23)c1 | 20
14 | Cc1cc(C)cc(S(=O)(=O)c2c(C(=O)Nc3cc(C#N)ccn3)[nH]c3ccc(Cl)cc23)c1 | 2.2
15 | COc1cccc(F)c1CNC(=O)c1[nH]c2ccc(Cl)cc2c1S(=O)(=O)c1cc(C)cc(C)c1 | 399
16 | Cc1cc(C)cc(S(=O)(=O)c2c(C(=O)NCc3cccc(F)c3F)[nH]c3ccc(Cl)cc23)c1 | 2

tested on: Human immunodeficiency virus 1; experiment: Ratio of EC50 for HIV-1 harboring reverse transcriptase K103N/[…] double mutant infected in human MT4 cells to EC50 for HIV1 NL4-3 infected in human MT4 cells; assay type: functional; details: not given
How it was run: (§1)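 Fold change calculated as EC50 against the stated resistant mutant HIV-1 strain divided by EC50 against wild-type NL4-3. Both EC50s come from MTT read-out of virus-induced death in MT-4 cells, mean of two to three independent experiments each in triplicate.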

Row | Compound | Ratio EC50
17 | Cc1cc(C)cc(S(=O)(=O)c2c(C(=O)NC(CF)c3ccccc3)[nH]c3ccc(Cl)cc23)c1 (racemic) | 39030
18 | Cc1cc(C)cc(S(=O)(=O)c2c(C(=O)NC(C)c3cc(F)cc(F)c3)[nH]c3ccc(Cl)cc23)c1 (racemic) | >82843
19 | Cc1cc(C)cc(S(=O)(=O)c2c(C(=O)NCC(=O)NCc3ccncc3)[nH]c3ccc(Cl)cc23)c1 | 30430
20 | Cc1cc(C)cc(S(=O)(=O)c2c(C(=O)Nc3cc(C#N)ccn3)[nH]c3ccc(Cl)cc23)c1 | >89622
21 | COc1cccc(F)c1CNC(=O)c1[nH]c2ccc(Cl)cc2c1S(=O)(=O)c1cc(C)cc(C)c1 | 46243
22 | Cc1cc(C)cc(S(=O)(=O)c2c(C(=O)NCc3cccc(F)c3F)[nH]c3ccc(Cl)cc23)c1 | >73046

tested on: Human immunodeficiency virus 1; experiment: Antiviral activity against HIV1 NL4-3 infected in human […] cells assessed as protection against virus-induced cytopathic effect measured on day 5 post infection by MTT assay; assay type: functional, cell-based; details: Human immunodeficiency virus 1, NL4-3, 120 h
How it was run: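 Values are means of two to three independent experiments, each run in triplicate. The lowest detectable concentration is reported where activity fell below the assay limit.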

Row | Compound | EC50 [nM]
23 | Cc1cc(C)cc(S(=O)(=O)c2c(C(=O)NC(CF)c3ccccc3)[nH]c3ccc(Cl)cc23)c1 (racemic) | 0.7
24 | Cc1cc(C)cc(S(=O)(=O)c2c(C(=O)NC(C)c3cc(F)cc(F)c3)[nH]c3ccc(Cl)cc23)c1 (racemic) | 0.6
25 | Cc1cc(C)cc(S(=O)(=O)c2c(C(=O)NCC(=O)N[C@H](C)c3ccncc3)[nH]c3ccc(Cl)cc23)c1 | 0.7
26 | Cc1cc(C)cc(S(=O)(=O)c2c(C(=O)NCC(=O)N[C@@H](C)c3ccncc3)[nH]c3ccc(Cl)cc23)c1 | 0.7
27 | Cc1ccnc2c1NC(=O)c1cccnc1N2C1CC1 [NEVIRAPINE] | 112
28 | Cc1cc(C)cc(S(=O)(=O)c2c(C(=O)NCC(=O)NCc3ccncc3)[nH]c3ccc(Cl)cc23)c1 | 0.2
29 | Cc1cc(C)cc(S(=O)(=O)c2c(C(=O)Nc3cc(C#N)ccn3)[nH]c3ccc(Cl)cc23)c1 | 0.6
30 | COc1cccc(F)c1CNC(=O)c1[nH]c2ccc(Cl)cc2c1S(=O)(=O)c1cc(C)cc(C)c1 | 0.6
31 | Cc1cc(C)cc(S(=O)(=O)c2c(C(=O)NCc3cccc(F)c3F)[nH]c3ccc(Cl)cc23)c1 | 0.7

tested on: Human immunodeficiency virus 1; experiment: Ratio of EC50 for HIV-1 harboring reverse transcriptase K103N mutant infected in human MT4 cells to EC50 for HIV1 NL4-3 infected in human MT4 cells; assay type: functional; details: not given; how it was run: as §1

Row | Compound | Ratio EC50
32 | Cc1cc(C)cc(S(=O)(=O)c2c(C(=O)NC(CF)c3ccccc3)[nH]c3ccc(Cl)cc23)c1 (racemic) | 1
33 | Cc1cc(C)cc(S(=O)(=O)c2c(C(=O)NC(C)c3cc(F)cc(F)c3)[nH]c3ccc(Cl)cc23)c1 (racemic) | 2
34 | Cc1cc(C)cc(S(=O)(=O)c2c(C(=O)Nc3cc(C#N)ccn3)[nH]c3ccc(Cl)cc23)c1 | 1
35 | COc1cccc(F)c1CNC(=O)c1[nH]c2ccc(Cl)cc2c1S(=O)(=O)c1cc(C)cc(C)c1 | 1
36 | Cc1cc(C)cc(S(=O)(=O)c2c(C(=O)NCc3cccc(F)c3F)[nH]c3ccc(Cl)cc23)c1 | 1

tested on: Human immunodeficiency virus 1; experiment: Antiviral activity against HIV1 harboring reverse transcriptase K103N mutant infected in human […] cells assessed as protection against virus-induced cytopathic effect measured on day 5 post infection by MTT assay; assay type: functional, cell-based; details: Human immunodeficiency virus 1, 120 h

Row | Compound | EC50 [nM]
37 | Cc1cc(C)cc(S(=O)(=O)c2c(C(=O)NC(CF)c3ccccc3)[nH]c3ccc(Cl)cc23)c1 (racemic) | 0.7
38 | Cc1cc(C)cc(S(=O)(=O)c2c(C(=O)NC(C)c3cc(F)cc(F)c3)[nH]c3ccc(Cl)cc23)c1 (racemic) | 1.2
39 | Cc1cc(C)cc(S(=O)(=O)c2c(C(=O)NCC(=O)N[C@H](C)c3ccncc3)[nH]c3ccc(Cl)cc23)c1 | 152
40 | Cc1cc(C)cc(S(=O)(=O)c2c(C(=O)NCC(=O)N[C@@H](C)c3ccncc3)[nH]c3ccc(Cl)cc23)c1 | 438
41 | Cc1ccnc2c1NC(=O)c1cccnc1N2C1CC1 [NEVIRAPINE] | > 3760
42 | Cc1cc(C)cc(S(=O)(=O)c2c(C(=O)NCC(=O)NCc3ccncc3)[nH]c3ccc(Cl)cc23)c1 | 190
43 | Cc1cc(C)cc(S(=O)(=O)c2c(C(=O)Nc3cc(C#N)ccn3)[nH]c3ccc(Cl)cc23)c1 | 0.6
44 | COc1cccc(F)c1CNC(=O)c1[nH]c2ccc(Cl)cc2c1S(=O)(=O)c1cc(C)cc(C)c1 | 0.6
45 | Cc1cc(C)cc(S(=O)(=O)c2c(C(=O)NCc3cccc(F)c3F)[nH]c3ccc(Cl)cc23)c1 | 0.7

tested on: not listed separately; experiment: Selectivity index, ratio of CC50 for human MT4 cells to EC50 for HIV1 NL4-3 infected in human MT4 cells; assay type: toxicity, cell-based; details: read-out: Ratio CC50/EC50
How it was run: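 SI computed as CC50/EC50, using the MTT-based CC50 in uninfected MT-4 cells and the MTT-based EC50 against HIV-1 NL4-3-induced cell death in MT-4 cells. Experiments were run in triplicate, two to three times.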

Row | Compound | selectivity ratio
46 | Cc1cc(C)cc(S(=O)(=O)c2c(C(=O)NC(CF)c3ccccc3)[nH]c3ccc(Cl)cc23)c1 (racemic) | > 70300
47 | Cc1cc(C)cc(S(=O)(=O)c2c(C(=O)NC(C)c3cc(F)cc(F)c3)[nH]c3ccc(Cl)cc23)c1 (racemic) | > 82800
48 | Cc1cc(C)cc(S(=O)(=O)c2c(C(=O)NCC(=O)NCc3ccncc3)[nH]c3ccc(Cl)cc23)c1 | > 245000
49 | Cc1cc(C)cc(S(=O)(=O)c2c(C(=O)Nc3cc(C#N)ccn3)[nH]c3ccc(Cl)cc23)c1 | > 89600
50 | COc1cccc(F)c1CNC(=O)c1[nH]c2ccc(Cl)cc2c1S(=O)(=O)c1cc(C)cc(C)c1 | > 83200
51 | Cc1cc(C)cc(S(=O)(=O)c2c(C(=O)NCc3cccc(F)c3F)[nH]c3ccc(Cl)cc23)c1 | > 73000

tested on: Human immunodeficiency virus 1; experiment: Ratio of EC50 for HIV-1 harboring reverse transcriptase Y181C mutant infected in human MT4 cells to EC50 for HIV1 NL4-3 infected in human MT4 cells; assay type: functional; details: not given; how it was run: as §1

Row | Compound | Ratio EC50
52 | Cc1cc(C)cc(S(=O)(=O)c2c(C(=O)NC(CF)c3ccccc3)[nH]c3ccc(Cl)cc23)c1 (racemic) | 117
53 | Cc1cc(C)cc(S(=O)(=O)c2c(C(=O)NC(C)c3cc(F)cc(F)c3)[nH]c3ccc(Cl)cc23)c1 (racemic) | 1198
54 | Cc1cc(C)cc(S(=O)(=O)c2c(C(=O)NCC(=O)NCc3ccncc3)[nH]c3ccc(Cl)cc23)c1 | 100
55 | Cc1cc(C)cc(S(=O)(=O)c2c(C(=O)Nc3cc(C#N)ccn3)[nH]c3ccc(Cl)cc23)c1 | 3.7
56 | COc1cccc(F)c1CNC(=O)c1[nH]c2ccc(Cl)cc2c1S(=O)(=O)c1cc(C)cc(C)c1 | 665
57 | Cc1cc(C)cc(S(=O)(=O)c2c(C(=O)NCc3cccc(F)c3F)[nH]c3ccc(Cl)cc23)c1 | 2.9

tested on: Human immunodeficiency virus 1; experiment: Antiviral activity against HIV1 harboring reverse transcriptase K103N /[…] double mutant infected in human […] cells assessed as protection against virus-induced cytopathic effect measured on day 5 post infection by MTT assay; assay type: functional, cell-based; details: Human immunodeficiency virus 1, 120 h

Row | Compound | EC50 [nM]
58 | Cc1cc(C)cc(S(=O)(=O)c2c(C(=O)NC(CF)c3ccccc3)[nH]c3ccc(Cl)cc23)c1 (racemic) | 27300
59 | Cc1cc(C)cc(S(=O)(=O)c2c(C(=O)NC(C)c3cc(F)cc(F)c3)[nH]c3ccc(Cl)cc23)c1 (racemic) | > 49700
60 | Cc1cc(C)cc(S(=O)(=O)c2c(C(=O)NCC(=O)N[C@H](C)c3ccncc3)[nH]c3ccc(Cl)cc23)c1 | 12200
61 | Cc1cc(C)cc(S(=O)(=O)c2c(C(=O)NCC(=O)N[C@@H](C)c3ccncc3)[nH]c3ccc(Cl)cc23)c1 | 4630
62 | Cc1ccnc2c1NC(=O)c1cccnc1N2C1CC1 [NEVIRAPINE] | > 3760
63 | Cc1cc(C)cc(S(=O)(=O)c2c(C(=O)NCC(=O)NCc3ccncc3)[nH]c3ccc(Cl)cc23)c1 | 6090
64 | Cc1cc(C)cc(S(=O)(=O)c2c(C(=O)Nc3cc(C#N)ccn3)[nH]c3ccc(Cl)cc23)c1 | > 53800
65 | COc1cccc(F)c1CNC(=O)c1[nH]c2ccc(Cl)cc2c1S(=O)(=O)c1cc(C)cc(C)c1 | 27700
66 | Cc1cc(C)cc(S(=O)(=O)c2c(C(=O)NCc3cccc(F)c3F)[nH]c3ccc(Cl)cc23)c1 | > 51100

tested on: Human immunodeficiency virus 1; experiment: Antiviral activity against HIV1 harboring reverse transcriptase Y188L mutant infected in human […] cells assessed as protection against virus-induced cytopathic effect measured on day 5 post infection by MTT assay; assay type: functional, cell-based; details: Human immunodeficiency virus 1, 120 h

Row | Compound | EC50 [nM]
67 | Cc1cc(C)cc(S(=O)(=O)c2c(C(=O)NCC(=O)N[C@H](C)c3ccncc3)[nH]c3ccc(Cl)cc23)c1 | 3270
68 | Cc1cc(C)cc(S(=O)(=O)c2c(C(=O)NCC(=O)N[C@@H](C)c3ccncc3)[nH]c3ccc(Cl)cc23)c1 | 3050
69 | Cc1ccnc2c1NC(=O)c1cccnc1N2C1CC1 [NEVIRAPINE] | > 3760
70 | Cc1cc(C)cc(S(=O)(=O)c2c(C(=O)NCC(=O)NCc3ccncc3)[nH]c3ccc(Cl)cc23)c1 | 1400
